≈ marks a conversion by molar mass, not a printed value.
Legend:
[1] = system: Mycobacterium tuberculosis; test: Antimicrobial activity against multi drug-resistant Mycobacterium tuberculosis 14231 after 7 days by MABA; assay type: functional; settings: Mycobacterium tuberculosis, 14231, 168 h
How it was run: (§1)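 Strain H37Rv or clinical isolates grown to late log phase in 7H9-ADC-TG, washed, resuspended in PBS, filtered (8 µm) and frozen. On day 7 Tween 80 and alamar blue added, read 16–24 h later (ex 530/em 590). MIC = lowest concentration giving ≥90% fluorescence reduction versus bacterium-only controls.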

[2] = system: Mycobacterium tuberculosis; test: Antimicrobial activity against multi drug-resistant Mycobacterium tuberculosis 12611 after 7 days by MABA; assay type: functional; settings: Mycobacterium tuberculosis, 12611, 168 h; how it was run: as §1

SMILES: NNC(=O)c1ccncc1 [ISONIAZID]
- MIC90 [1]: > 40 µg/mL
- MIC90 [2]: 19.5 µg/mL (≈ 142 µM)

SMILES: O=c1cc(N2CCN(Cc3ccccc3)CC2)sc2c([N+](=O)[O-])cc(C(F)(F)F)cc12
- MIC90 [1]: 0.023 µg/mL (≈ 0.0512 µM)
- MIC90 [2]: 0.011 µg/mL (≈ 0.0245 µM)

SMILES: CO[C@H]1/C=C/O[C@@]2(C)Oc3c(C)c(O)c4c(O)c(c(/C=N/N5CCN(C)CC5)c(O)c4c3C2=O)NC(=O)/C(C)=C\C=C\[C@H](C)[C@H](O)[C@@H](C)[C@@H](O)[C@@H](C)[C@H](OC(C)=O)[C@@H]1C [RIFAMPIN]
- MIC90 [1]: > 40 µg/mL
- MIC90 [2]: > 40 µg/mL

SMILES: O=c1nc(N2CCN(CC3CCCCC3)CC2)sc2c([N+](=O)[O-])cc(C(F)(F)F)cc12 [MACOZINONE]
- MIC90 [1]: < 0.002 µg/mL
- MIC90 [2]: < 0.002 µg/mL

SMILES: O=c1cc(N2CCN(CC3CCCCC3)CC2)sc2c([N+](=O)[O-])cc(C(F)(F)F)cc12
- MIC90 [1]: < 0.002 µg/mL
- MIC90 [2]: < 0.002 µg/mL

From ChEMBL document CHEMBL4382210, “Identification of novel benzothiopyranone compounds against Mycobacterium tuberculosis through scaffold morphing from benzothiazinones” (Eur J Med Chem, 2018)
